Reference: ChEMBL document CHEMBL1126731, “Structure-activity relationship studies with symmetric naphthalenesulfonic acid derivatives. Synthesis and influence of spacer and naphthalenesulfonic acid moiety on anti-HIV-1 activity” (J Med Chem, 1993)

How the values were obtained:
[1] = system: MOLT-4; assay: Percentage inhibition of HIV-1-induced giant cell (syncytia) formation using MOLT-4 cell at 0.8 uM; format: functional; conditions: Homo sapiens
Outline: (§1)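 MOLT-4 cells (5×10^4/well) were cocultured with an equal number of chronically infected MOLT-4/HTLV-III_B cells at various compound concentrations for 24 h. Cell clusters were then broken by gentle pipetting, and giant cells were counted under the microscope.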

[2] = system: MOLT-4; assay: Percentage inhibition of HIV-1-induced giant cell (syncytia) formation using MOLT-4 cell at 20 uM; format: functional; conditions: Homo sapiens; outline: as §1
[3] = system: Human immunodeficiency virus 1; assay: Antiviral activity against HIV-1 (HTLV-IIIB) in MT-4 cells; format: functional, organism-based; conditions: Human immunodeficiency virus 1, MT4
Outline: (§2)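 MT-4 cells were infected with the HIV-1 strain named in the line and cultured with the test compound for 4 days. Viable cells were then counted by the MTT method. EC50 is the 50% effective antiviral concentration and CC50 the 50% cytotoxic concentration, each the mean of at least two separate experiments.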

[4] = system: MT4; assay: Cytotoxicity against HIV-1 in MT-4 cells was evaluated by using a clinical strain (HE); format: functional; conditions: Homo sapiens; outline: as §2
[5] = system: MT4; assay: Antiviral activity against HIV-1 in MT-4 cells was evaluated by using a clinical strain (HE); format: functional, cell-based; conditions: Homo sapiens; outline: as §2
[6] = system: MOLT-4; assay: Inhibition of HIV-1-induced giant cell (syncytia) formation using MOLT-4 cell; format: functional, cell-based; conditions: Homo sapiens; outline: as §1
[7] = system: Human immunodeficiency virus 1; assay: Cytotoxicity against HIV-1 (HTLV-IIIB) in MT-4 cells; format: functional; conditions: Human immunodeficiency virus 1, MT4; outline: as §2
[8] = system: MOLT-4; assay: Percentage inhibition of HIV-1-induced giant cell (syncytia) formation using MOLT-4 cell at 4 uM; format: functional; conditions: Homo sapiens; outline: as §1
[9] = system: MOLT-4; assay: Percentage inhibition of HIV-1-induced giant cell (syncytia) formation using MOLT-4 cell at 500 uM; format: functional; conditions: Homo sapiens; outline: as §1
[10] = system: MOLT-4; assay: Percentage inhibition of HIV-1-induced giant cell (syncytia) formation using MOLT-4 cell at 100 uM; format: functional; conditions: Homo sapiens; outline: as §1
[11] = system: Human immunodeficiency virus 1; assay: Cytotoxic concentration against HIV-1 (HTLV-IIIB) in peripheral blood lymphocytes; format: functional
[12] = system: Human immunodeficiency virus 1; assay: Antiviral concentration against HIV-1 (HTLV-IIIB) in peripheral blood lymphocytes; format: functional, organism-based

Row | EC50 [3] | SMILES | CC50 [7] | other results
1 | 52.5 µM | O=C(O)c1cc(NS(=O)(=O)c2ccc(-c3ccc(S(=O)(=O)Nc4cc(C(=O)O)c(O)c(S(=O)(=O)O)c4)cc3)cc2)cc(S(=O)(=O)O)c1O | 247 µM | inhibition at 0.8 µM [1]: 3%; inhibition at 20 µM [2]: 22%; CC50 [4]: > 100 µM; EC50 [5]: 7.5 µM; IC50 [6]: 37 µM; inhibition at 4 µM [8]: 0%; inhibition at 500 µM [9]: 100%; inhibition at 100 µM [10]: 94%
2 | 43 µM | O=S(=O)(O)c1ccc2cc(OS(=O)(=O)c3ccc(-c4ccc(S(=O)(=O)Oc5cc6ccc(S(=O)(=O)O)cc6cc5S(=O)(=O)O)cc4)cc3)c(S(=O)(=O)O)cc2c1 | > 500 µM | 
3 | 143 µM | O=C(CCCCCC(=O)Nc1ccc(S(=O)(=O)O)c2cccc(S(=O)(=O)O)c12)Nc1ccc(S(=O)(=O)O)c2cccc(S(=O)(=O)O)c12 | > 500 µM | 
4 | 41 µM | O=S(=O)(O)c1ccc2cc(NS(=O)(=O)c3ccc(-c4ccc(S(=O)(=O)Nc5cc6ccc(S(=O)(=O)O)cc6cc5S(=O)(=O)O)cc4)cc3)c(S(=O)(=O)O)cc2c1 | > 500 µM | 
5 | > 168 µM | O=S(=O)(O)c1cc(S(=O)(=O)O)c2cc(OS(=O)(=O)c3cccc4c(S(=O)(=O)Oc5ccc6cc(S(=O)(=O)O)cc(S(=O)(=O)O)c6c5)cccc34)ccc2c1 | > 500 µM | 
6 | 40 µM | O=S(=O)(O)c1cc(S(=O)(=O)O)c2cc(OS(=O)(=O)c3ccc(-c4ccc(S(=O)(=O)Oc5ccc6cc(S(=O)(=O)O)cc(S(=O)(=O)O)c6c5)cc4)cc3)ccc2c1 | 224 µM | 
7 | > 500 µM | O=C(CCC(=O)Nc1ccc(S(=O)(=O)O)c2ccccc12)Nc1ccc(S(=O)(=O)O)c2ccccc12 | > 500 µM | 
8 | 8.3 µM | O=S(=O)(O)c1cc(O)c2c(NS(=O)(=O)c3ccc(-c4ccc(S(=O)(=O)Nc5cc(S(=O)(=O)O)cc6cc(S(=O)(=O)O)cc(O)c56)cc4)cc3)cc(S(=O)(=O)O)cc2c1 | 320 µM | CC50 [11]: 38 µM; EC50 [12]: 9.2 µM
9 | 46 µM | O=C(CCCCCCCCCCC(=O)Nc1ccc(S(=O)(=O)O)c2cccc(S(=O)(=O)O)c12)Nc1ccc(S(=O)(=O)O)c2cccc(S(=O)(=O)O)c12 | > 500 µM | 
10 | 66.5 µM | O=C(CCCCCCCCC(=O)Nc1ccc(S(=O)(=O)O)c2cccc(S(=O)(=O)O)c12)Nc1ccc(S(=O)(=O)O)c2cccc(S(=O)(=O)O)c12 | > 500 µM | 
11 | 242 µM | O=C(CCCCCCC(=O)Nc1ccc(S(=O)(=O)O)c2cccc(S(=O)(=O)O)c12)Nc1ccc(S(=O)(=O)O)c2cccc(S(=O)(=O)O)c12 | > 500 µM | 
12 | > 500 µM | O=C(CCCCCCCCC(=O)Nc1ccc(S(=O)(=O)O)c2ccccc12)Nc1ccc(S(=O)(=O)O)c2ccccc12 | > 500 µM | 
13 | > 500 µM | O=C(CCCCCCC(=O)Nc1ccc(S(=O)(=O)O)c2ccccc12)Nc1ccc(S(=O)(=O)O)c2ccccc12 | > 500 µM | 
14 | 14 µM | O=S(=O)(O)c1cc(S(=O)(=O)O)c2cc(NS(=O)(=O)c3cccc4c(S(=O)(=O)Nc5ccc6cc(S(=O)(=O)O)cc(S(=O)(=O)O)c6c5)cccc34)ccc2c1 | > 500 µM | 
15 | 29.5 µM | O=S(=O)(O)c1cc(S(=O)(=O)O)c2cc(NS(=O)(=O)c3ccc(-c4ccc(S(=O)(=O)Nc5ccc6cc(S(=O)(=O)O)cc(S(=O)(=O)O)c6c5)cc4)cc3)ccc2c1 | > 500 µM | inhibition at 0.8 µM [1]: 6%; inhibition at 20 µM [2]: 34%; CC50 [4]: > 100 µM; EC50 [5]: 8.1 µM; IC50 [6]: 29 µM; inhibition at 4 µM [8]: 21%; inhibition at 500 µM [9]: 100%; inhibition at 100 µM [10]: 100%
16 | > 197 µM | O=C(Nc1ccc(S(=O)(=O)O)c2cccc(S(=O)(=O)O)c12)c1ccc(C(=O)Nc2ccc(S(=O)(=O)O)c3cccc(S(=O)(=O)O)c23)cc1 | > 500 µM | 
17 | 52.5 µM | O=C(O)c1cc(NS(=O)(=O)c2cccc3c(S(=O)(=O)Nc4cc(C(=O)O)c(O)c(S(=O)(=O)O)c4)cccc23)cc(S(=O)(=O)O)c1O | > 500 µM | 
18 | > 55 µM | O=S(=O)(O)c1cccc2ccc(OS(=O)(=O)c3cccc4c(S(=O)(=O)Oc5ccc6cccc(S(=O)(=O)O)c6c5)cccc34)cc12 | 144 µM | 
19 | > 100 µM | O=S(=O)(O)c1cccc2ccc(OS(=O)(=O)c3ccc(-c4ccc(S(=O)(=O)Oc5ccc6cccc(S(=O)(=O)O)c6c5)cc4)cc3)cc12 | 100 µM | 
20 | 8.2 µM | Cc1ccc(C(=O)Nc2ccc(S(=O)(=O)O)c3cc(S(=O)(=O)O)cc(S(=O)(=O)O)c23)cc1NC(=O)c1cccc(NC(=O)Nc2cccc(C(=O)Nc3cc(C(=O)Nc4ccc(S(=O)(=O)O)c5cc(S(=O)(=O)O)cc(S(=O)(=O)O)c45)ccc3C)c2)c1 [SURAMIN HEXASODIUM] | 250 µM | 

The remaining lines, values behind:

Row | SMILES | EC50 [3] | CC50 [7] | other results
21 | O=C(O)c1cc(NS(=O)(=O)c2cc(S(=O)(=O)Nc3cc(C(=O)O)c(O)c(S(=O)(=O)O)c3)cc(S(=O)(=O)Nc3cc(C(=O)O)c(O)c(S(=O)(=O)O)c3)c2)cc(S(=O)(=O)O)c1O | 11 µM | > 500 µM | 
22 | O=C(CCCCCCC(=O)Nc1cc(S(=O)(=O)O)cc2cc(S(=O)(=O)O)cc(O)c12)Nc1cc(S(=O)(=O)O)cc2cc(S(=O)(=O)O)cc(O)c12 [listing 1 of 2 here] | 2.9 µM | 360 µM | inhibition at 0.8 µM [1]: 6%; inhibition at 20 µM [2]: 96%; CC50 [11]: 20 µM; IC50 [6]: 6.4 µM; inhibition at 4 µM [8]: 31%; inhibition at 500 µM [9]: 100%; EC50 [12]: 1.3 µM; inhibition at 100 µM [10]: 100%
23 | O=C(CCCCCCCCCCC(=O)Nc1cc(S(=O)(=O)O)cc2cc(S(=O)(=O)O)cc(O)c12)Nc1cc(S(=O)(=O)O)cc2cc(S(=O)(=O)O)cc(O)c12 | 44 µM | 430 µM | inhibition at 0.8 µM [1]: 0%; inhibition at 20 µM [2]: 40%; CC50 [4]: > 100 µM; EC50 [5]: 12.5 µM; IC50 [6]: 26 µM; inhibition at 4 µM [8]: 11%; inhibition at 500 µM [9]: 100%; inhibition at 100 µM [10]: 100%
24 | Cc1cc(C)c(S(=O)(=O)Nc2cc(C(=O)O)c(O)c(S(=O)(=O)O)c2)c(C)c1S(=O)(=O)Nc1cc(C(=O)O)c(O)c(S(=O)(=O)O)c1 | 57 µM | > 500 µM | 
25 | Nc1ccc(S(=O)(=O)O)c2cccc(S(=O)(=O)O)c12 | > 500 µM | > 500 µM | 
26 | Nc1ccc2cc(S(=O)(=O)O)cc(S(=O)(=O)O)c2c1 | > 500 µM | > 500 µM | 
27 | O=C(CCCCCCCCC(=O)Nc1cc(S(=O)(=O)O)cc2cc(S(=O)(=O)O)cc(O)c12)Nc1cc(S(=O)(=O)O)cc2cc(S(=O)(=O)O)cc(O)c12 [listing 1 of 2 here] | 3.9 µM | > 100 µM | inhibition at 0.8 µM [1]: 0%; inhibition at 20 µM [2]: 35%; IC50 [6]: 29 µM; inhibition at 4 µM [8]: 30%; inhibition at 500 µM [9]: 100%; inhibition at 100 µM [10]: 100%
28 | Nc1cc(S(=O)(=O)O)cc2cc(S(=O)(=O)O)cc(O)c12 | > 529 µM | > 529 µM | 
29 | O=C(CCCCCCC(=O)Nc1cc(S(=O)(=O)O)cc2cc(S(=O)(=O)O)cc(O)c12)Nc1cc(S(=O)(=O)O)cc2cc(S(=O)(=O)O)cc(O)c12 [listing 2 of 2 here] |  |  | CC50 [4]: > 100 µM; EC50 [5]: 2.2 µM
30 | O=C(CCCCCCCCC(=O)Nc1cc(S(=O)(=O)O)cc2cc(S(=O)(=O)O)cc(O)c12)Nc1cc(S(=O)(=O)O)cc2cc(S(=O)(=O)O)cc(O)c12 [listing 2 of 2 here] |  |  | CC50 [4]: > 100 µM; EC50 [5]: 3.9 µM
31 | O=S(=O)(O)c1cc(S(=O)(=O)O)c2cc(O)ccc2c1 | > 500 µM | > 500 µM | 
32 | Nc1ccc(S(=O)(=O)O)c2ccccc12 | > 500 µM | > 500 µM | 
33 | Cc1ccc(C(=O)Nc2ccc(S(=O)(=O)O)c3cc(S(=O)(=O)O)cc(S(=O)(=O)O)c23)cc1NC(=O)c1cccc(NC(=O)Nc2cccc(C(=O)Nc3cc(C(=O)Nc4ccc(S(=O)(=O)O)c5cc(S(=O)(=O)O)cc(S(=O)(=O)O)c45)ccc3C)c2)c1 [SURAMIN] |  |  | CC50 [4]: 47 µM; EC50 [5]: 8 µM
